How the values were obtained:
Assay type in all cases: functional
OVCAR-3 [1] = experiment: Cytotoxicity against human OVCAR-3 cells assessed as cell growth at 0.01 uM after 48 hrs by sulforhodamine B assay; conditions: OVCAR-3, 48 h, read-out: Activity
OVCAR-3 [2] = experiment: Cytotoxicity against human OVCAR-3 cells assessed as cell growth at 0.001 uM after 48 hrs by sulforhodamine B assay; conditions: OVCAR-3, 48 h, read-out: Activity
COLO 205 [3] = experiment: Cytotoxicity against human COLO205 cells assessed as cell growth at 10 uM; conditions: read-out: Activity
Method in brief: (§1)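 Single-dose NCI-60 screen at 10 µM. Cells were grown in RPMI 1640 with 5% FBS and 2 mM L-glutamine, then treated for 48 h at 37 °C. Protein was measured by SRB staining with absorbance at 515 nm. Percentage growth was recorded, and inhibition percentage was calculated as 100 minus growth percentage.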

IGROV-1 = experiment: Cytotoxicity against human IGROV1 cells assessed as cell growth at 100 nM after 48 hrs by sulforhodamine B assay; conditions: IGROV-1, 48 h, read-out: Activity
A549 = experiment: Cytotoxicity against human A549 cells assessed as cell growth at 0.001 uM after 48 hrs by sulforhodamine B assay; conditions: A549, 48 h, read-out: Activity
Method in brief: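 NCI-60 five-dose screen. Cells were grown in RPMI 1640 with 5% FBS and 2 mM L-glutamine, plated at 5000–40,000 cells/well and preincubated for 24 h. Time-zero plates were TCA-fixed. DMSO-solubilized drug was added at five concentrations (10-fold or ½-log serial dilutions) for 48 h at 37 °C, 5% CO2. Cells were TCA-fixed, stained with 0.4% SRB and read at 515 nm. Percent growth used time-zero, control and test absorbances.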

SK-MEL-5 = experiment: Cytotoxicity against human SK-MEL-5 cells assessed as cell growth at 10 uM; conditions: read-out: Activity
Method in brief: (§2)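 NCI-60 screen: cells grown in RPMI 1640 with 5% FBS and 2 mM L-glutamine, plated at 5000–40,000 cells/well according to doubling time, and preincubated 24 h at 37 °C, 5% CO2. The single 10 µM dose (DMSO stock) was added, then incubated 48 h. Cells were TCA-fixed and stained with 0.4% SRB, read at 515 nm, and growth % calculated against time-zero and control plates.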

SK-OV-3 = experiment: Cytotoxicity against human SKOV3 cells assessed as cell growth at 10 uM; conditions: read-out: Activity; method in brief: as §2
SR = experiment: Cytotoxicity against human SR cells assessed as cell growth at 10 uM after 48 hrs by sulforhodamine B assay; conditions: read-out: Activity
HCC 2998 [4] = experiment: Cytotoxicity against human HCC2998 cells assessed as cell growth at 10 uM; conditions: read-out: Activity; method in brief: as §1
OVCAR-3 [5] = experiment: Cytotoxicity against human OVCAR-3 cells assessed as cell growth at 1 uM after 48 hrs by sulforhodamine B assay; conditions: OVCAR-3, 48 h, read-out: Activity
HCC 2998 [6] = experiment: Cytotoxicity against human HCC2998 cells assessed as cell growth at 0.01 uM after 48 hrs by sulforhodamine B assay; conditions: HCC 2998, 48 h, read-out: Activity
OVCAR-4 = experiment: Cytotoxicity against human OVCAR4 cells assessed as cell growth at 0.01 uM after 48 hrs by sulforhodamine B assay; conditions: OVCAR-4, 48 h, read-out: Activity
UO-31 = experiment: Cytotoxicity against human UO31 cells assessed as cell growth at 10 uM; conditions: read-out: Activity; method in brief: as §2
OVCAR-3 [7] = experiment: Cytotoxicity against human OVCAR-3 cells assessed as cell growth at 10 uM after 48 hrs by sulforhodamine B assay; conditions: OVCAR-3, 48 h, read-out: Activity
COLO 205 [8] = experiment: Growth inhibition of human COLO205 cells after 48 hrs by sulforhodamine B assay; conditions: COLO 205, 48 h; for CC50: read-out: LC50 (the source's name)
Method in brief: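 NCI five-dose SRB assay in RPMI 1640 with 5% FBS and 2 mM L-glutamine. Cells were preincubated 24 h, then exposed 48 h at 37 °C to five concentrations (10-fold or half-log serial dilutions from DMSO stocks). TCA fixation, SRB staining, and absorbance at 515 nm followed. IC50 was taken where [(Ti−Tz)/(C−Tz)]×100 = 50, with Tz as time-zero cell density.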

NCI-H460 = experiment: Cytotoxicity against human NCI-H460 cells assessed as cell growth at 10 uM; conditions: read-out: Activity; method in brief: as §2
COLO 205 [9] = experiment: Cytotoxicity against human COLO205 cells assessed as cell growth at 10 uM after 48 hrs by sulforhodamine B assay; conditions: COLO 205, 48 h, read-out: Activity
OVCAR-8 = experiment: Cytotoxicity against human OVCAR8 cells assessed as cell growth at 1 uM after 48 hrs by sulforhodamine B assay; conditions: OVCAR-8, 48 h, read-out: Activity
T47D = experiment: Cytotoxicity against human T47D cells assessed as cell growth at 100 nM after 48 hrs by sulforhodamine B assay; conditions: read-out: Activity
NCI-H23 = experiment: Cytotoxicity against human NCI-H23 cells assessed as cell growth at 0.001 uM after 48 hrs by sulforhodamine B assay; conditions: NCI-H23, 48 h, read-out: Activity
HOP-92 = experiment: Cytotoxicity against human HOP92 cells assessed as cell growth at 0.01 uM after 48 hrs by sulforhodamine B assay; conditions: HOP-92, 48 h, read-out: Activity
EKVX = experiment: Cytotoxicity against human EKVX cells assessed as cell growth at 100 nM after 48 hrs by sulforhodamine B assay; conditions: read-out: Activity
SF-539 = experiment: Cytotoxicity against human SF539 cells assessed as cell growth at 0.001 uM after 48 hrs by sulforhodamine B assay; conditions: SF-539, 48 h, read-out: Activity
KM12 = experiment: Cytotoxicity against human KM12 cells assessed as cell growth at 1 uM after 48 hrs by sulforhodamine B assay; conditions: KM12, 48 h, read-out: Activity
[10] = Cytotoxicity against human […] cells assessed as cell growth at 0.001 uM after 48 hrs by sulforhodamine B assay; conditions: read-out: Activity
SW-620 = experiment: Cytotoxicity against human SW620 cells assessed as cell growth at 100 nM after 48 hrs by sulforhodamine B assay; conditions: SW-620, 48 h, read-out: Activity
MOLT-4 = experiment: Cytotoxicity against human MOLT4 cells assessed as cell growth at 1 uM after 48 hrs by sulforhodamine B assay; conditions: MOLT-4, 48 h, read-out: Activity
NCI/ADR-RES = experiment: Cytotoxicity against human NCI/ADR-RES cells assessed as cell growth at 10 uM; conditions: read-out: Activity; method in brief: as §2
HCT-116 = experiment: Cytotoxicity against human HCT116 cells assessed as cell growth at 0.001 uM after 48 hrs by sulforhodamine B assay; conditions: HCT-116, 48 h, read-out: Activity
SN12C = experiment: Growth inhibition of human SN12C cells after 48 hrs by sulforhodamine B assay
Method in brief: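 NCI 60-cell screen, five-dose mode. Cells grown in RPMI 1640 with 5% FBS and 2 mM L-glutamine and plated at 5000-40,000 cells/well according to doubling time. After 24 h preincubation, a Tz plate was TCA-fixed. Five concentrations (10-fold or 1/2 log dilutions) were applied for 48 h at 37 °C. SRB staining read at 515 nm. IC50 taken from [(Ti-Tz)/(C-Tz)]×100 = 50.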

Compound	growth at 0.01 µM (OVCAR-3 [1]) [%]	growth at 0.001 µM (OVCAR-3 [2]) [%]	growth at 10 µM (COLO 205 [3]) [%]	growth at 0.1 µM (IGROV-1) [%]	growth at 0.001 µM (A549) [%]	growth at 10 µM (SK-MEL-5) [%]	growth at 10 µM (SK-OV-3) [%]	growth at 10 µM (SR) [%]	growth at 10 µM (HCC 2998 [4]) [%]	growth at 1 µM (OVCAR-3 [5]) [%]	growth at 0.01 µM (HCC 2998 [6]) [%]	growth at 0.01 µM (OVCAR-4) [%]	growth at 10 µM (UO-31) [%]	growth at 10 µM (OVCAR-3 [7]) [%]	GI50 (COLO 205 [8]) [nM]	TGI (COLO 205 [8]) [µM]	CC50 (COLO 205 [8]) [µM]	growth at 10 µM (NCI-H460) [%]	growth at 10 µM (COLO 205 [9]) [%]	growth at 1 µM (OVCAR-8) [%]	also measured
COc1cc(C)cc(-c2nn(CC#N)cc2-c2ccc(-c3cccc(C(C)=O)c3)nc2)c1	104	102	-44.6	88	97	4.86	10.1	28	28.6	-61	87	97	33.8	-64	1850	4.13	9.2	17.4	-62	14	growth at 0.1 µM (T47D): 81%; growth at 0.001 µM (NCI-H23): 94%; growth at 0.01 µM (HOP-92): 80%; growth at 0.1 µM (EKVX): 89%; growth at 0.001 µM (SF-539): 94%; growth at 1 µM (KM12): 4%; growth at 0.001 µM [10]: 100%; growth at 0.1 µM (SW-620): 56%; growth at 1 µM (MOLT-4): 19%; growth at 10 µM (NCI/ADR-RES): -25.8%; growth at 0.001 µM (HCT-116): 101%; GI50 (SN12C): 6.08 µM; LC50 (SN12C): > 100 µM; TGI (SN12C): > 100 µM
Cc1cc(O)cc(-c2nn(CC#N)cc2-c2ccnc(-c3ccc(Oc4ccccc4)cc3)c2)c1	103	92	28.4	86	96	64.3	89.6	-12	28.2	-63	89	112	46.9	-100	1800	3.26	5.9	61.4	-96	-30	growth at 0.1 µM (T47D): 84%; growth at 0.001 µM (NCI-H23): 91%; growth at 0.01 µM (HOP-92): 59%; growth at 0.1 µM (EKVX): 77%; growth at 0.001 µM (SF-539): 88%; growth at 1 µM (KM12): -39%; growth at 0.001 µM [10]: 97%; growth at 0.1 µM (SW-620): 92%; growth at 1 µM (MOLT-4): -16%; growth at 10 µM (NCI/ADR-RES): 37.9%; growth at 0.001 µM (HCT-116): 95%; GI50 (SN12C): 1.8 µM; LC50 (SN12C): 9.01 µM; TGI (SN12C): 4.02 µM
